Compound activity from PubChem BioAssay.
CYP2C19 activ: human CYP2C19 activators, primary screen, biochemical, luminescence. 96,000 tested, under 10 active. activation factor at 5 µM. recombinant CYP2C19, luciferin-H EGE luminescence; hits give high values; 0 = fully inhibited enzyme, 1 = untreated enzyme. Cytochrome P450 2C19 (Homo sapiens), P33261;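 active = activation factor of at least 2 at 5 µM in the primary screen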
CYP2C19 inhib: blockers of cytochrome P450 2C19 activity – biochemical, luminescence, ADME assay, primary screen. P33261. CYP2C19 Supersomes, luciferin-H EGE luminescence, 30 min. inhibition, % at 5 µM. 96,000 tested, 21% active. AID 778, 2007;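 active = CYP2C19 inhibition above a set limit at 5 µM in the primary screen, cut at about 50% in these data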
Cav32 inh: Cav3.2 calcium influx blockers – cell-based, Fluo-4 calcium fluorescence, FDSS, MLSMR library, primary screen | Voltage-dependent T-type calcium channel subunit alpha-1H (Homo sapiens), O95180 | Cav3.2-expressing cells; hits give low values | B-score at 10 µM | 100,000 tested, 4% active | AID 449739, 2010;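 active = single-dose well whose peak fluorescence ratio is a statistical outlier from its plate by either plate-standardised score or position-corrected B-score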
CYP2C9 inh: blockers of cytochrome P450 2C9 activity – biochemical, luminescence, ADME assay, primary screen; inhibition, % at 5 µM; 96,000 tested, 20% active; P11712; CYP2C9 Supersomes, luciferin-H conversion;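 active = blocking of liver enzyme CYP2C9 beyond about 50% at 5 µM, limit read from the data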
Target sequence (P11712 whole entry, looked up): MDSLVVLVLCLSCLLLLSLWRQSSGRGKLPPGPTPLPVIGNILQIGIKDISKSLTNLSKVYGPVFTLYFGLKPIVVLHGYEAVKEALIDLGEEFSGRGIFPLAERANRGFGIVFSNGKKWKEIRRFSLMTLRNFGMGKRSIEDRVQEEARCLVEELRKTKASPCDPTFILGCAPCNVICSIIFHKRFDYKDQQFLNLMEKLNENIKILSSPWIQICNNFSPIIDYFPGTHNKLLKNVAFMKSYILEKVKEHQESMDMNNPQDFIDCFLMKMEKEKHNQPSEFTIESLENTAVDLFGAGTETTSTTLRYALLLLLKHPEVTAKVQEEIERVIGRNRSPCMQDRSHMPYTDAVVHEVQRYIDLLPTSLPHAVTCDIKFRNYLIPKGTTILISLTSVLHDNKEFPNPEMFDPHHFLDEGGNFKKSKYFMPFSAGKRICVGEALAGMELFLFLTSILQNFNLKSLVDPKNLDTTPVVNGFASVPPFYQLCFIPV
CYP2C9 activ: human CYP2C9 activators, primary screen, biochemical, luminescence; Cytochrome P450 2C9 (Homo sapiens), P11712; recombinant CYP2C9, luciferin-H conversion; hits give high values; factor 1 = untreated enzyme, 0 = blocked; activation factor at 5 µM; 96,000 tested, 1.4% active;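 active = activation factor of 2 or more for CYP2C9 at a 5 µM dose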
Rev-RRE block: HIV-1 Rev-RRE binding inhibitors, primary screen, biochemical, FRET, protein-RNA interaction; Rev peptide-RRE RNA binding; 97,000 tested, 0.79% active; P05866; inhibition, % at 8 µM; AID 704, 2007;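 active = inhibition above the screen-wide mean plus 3 SD, cut at about 35% in these data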
Target sequence (P05866 whole entry, looked up): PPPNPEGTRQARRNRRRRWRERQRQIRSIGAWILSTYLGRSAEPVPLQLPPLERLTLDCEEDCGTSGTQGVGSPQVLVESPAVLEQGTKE
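Test system – labelled RRE RNA duplex and labelled Rev peptide · Signal – fluorescein-to-Cy5 FRET, 480 nm excitation · Evaluation – % inhibition of FRET ratio versus controls · Benchmarks – DMSO low control, neomycin B high control · Incubation – 5 min RNA-compound premix plus 15 min binding step, 25 °C · Medium – HEPES pH 7.5 salt buffer with EDTA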
Large screens that a line does not name were inactive; [ ] = dose if it differs, or a comment. Only some compounds are listed: those with a hit (about 27% of all), similar ones and a draw of the others.

O=C1CCCc2nc3nc4ccccc4n3cc21	none
COc1ccc(NCc2nc3ccccc3n2CCOc2ccccc2)cc1	CYP2C9 inh 79
CCCCCCCCCCCC(=O)N/N=C/c1ccco1	CYP2C9 inh 55.7
CCOc1ccccc1NC(=O)/C=C/C(N)=O	none
O=C(c1ccc(C(=O)N2CCCc3ccccc32)s1)N1CCCc2ccccc21	CYP2C19 inhib 50, Cav32 inh -7.8
COc1ccc(Cn2nnc(C(=O)Nc3ccc(F)cc3)c2N)cc1	none
Fc1ccc(C(c2nnnn2Cc2cccs2)N2CCN(c3ccccc3)CC2)cc1 (configuration not stated)	Cav32 inh -5.8 (no result: CYP2C19 activ, CYP2C19 inhib, CYP2C9 inh, CYP2C9 activ)
O=C(c1sc2ccccc2c1Cl)N(Cc1ccccc1Cl)C1CCS(=O)(=O)C1 (configuration not stated)	CYP2C9 inh 85
N#CCSc1nnc(-c2ccccc2O)n1Cc1ccccc1	CYP2C19 inhib 51
N#Cc1c(N2CCN(C(=O)c3ccccc3)CC2)nc(-c2ccccc2)c2c1CCCC2	CYP2C19 inhib 62, Cav32 inh -4.9, CYP2C9 inh 72
CCCC(=O)c1ccc(-c2ccccc2)cc1	none (no result: Cav32 inh)
CC1(C(=O)Nc2nnc(SCc3ccccc3)s2)Cc2ccccc2C(=O)O1 (configuration not stated)	CYP2C9 inh 79
COCCN(C(=O)CSc1nnc(Nc2ccccc2F)s1)c1c(N)n(Cc2ccccc2)c(=O)[nH]c1=O	CYP2C9 inh 62.2
COc1ccc2[nH]c(C)c(C(=O)CN3CCN(C(=O)c4ccco4)CC3)c2c1	none
c1cc(N2CCCC2)ccc1C(c1nnnn1C1CCCCC1)N1CCOCC1 (configuration not stated)	none
CCOC(=O)N1CCC(NC(=O)c2cnn3c(C(F)(F)F)cc(-c4cccc(OC)c4)nc23)CC1	CYP2C19 inhib 61, CYP2C9 inh 58 (no result: Rev-RRE block)
COCc1nc2ccccc2n1CCCOc1ccccc1	CYP2C19 inhib 97, CYP2C9 inh 78
Cc1cc(C(=O)N[C@@H](c2ccccc2)[C@]2(C)C[C@H]2[C@@H](C)C(=O)Nc2ccc3ccccc3c2)no1	Cav32 inh -4.57 (no result: CYP2C19 activ, CYP2C19 inhib, CYP2C9 inh, CYP2C9 activ, Rev-RRE block)
CCCC(=O)NC(c1ccc(OC)c(OC)c1)c1c(O)ccc2ccccc12 (configuration not stated)	CYP2C19 inhib 74, CYP2C9 inh 71
CCOC(=O)Cn1nc(C)n(-c2ccc(C)cc2)c1=O	none (no result: Cav32 inh)
Cc1cc(S(=O)(=O)Nc2c(C(=O)O)[nH]c3ccccc23)ccc1F	CYP2C19 inhib 92, CYP2C9 inh 79
CC(C)C(=O)NC(Nc1cccc2cccnc12)C(Cl)(Cl)Cl (configuration not stated)	CYP2C19 inhib 58.8, Cav32 inh -5.05, CYP2C9 inh 63.3
CC1(C)CC(=O)C2=C(C1)OC(=O)C2(NC(=O)c1cccs1)C(F)(F)F (configuration not stated)	CYP2C9 inh 56
CCOC(=O)c1c(C)oc2c1c1c(c3ccccc32)OCN(Cc2cccnc2)C1	CYP2C9 inh 53.5 (no result: Cav32 inh)
Oc1ccc(-n2cnnn2)cc1	none (no result: Cav32 inh)
Cc1ccc(OCC(=O)OC2CCS(=O)(=O)C2)cc1 (configuration not stated)	none
Cn1nnnc1SCC(=O)N1c2ccccc2Sc2ccccc21	none
Cc1ccc(C)c(CSc2nnc(-c3cccs3)n2Cc2ccco2)c1	CYP2C19 inhib 52
O=C(NCc1cccnc1)c1ccc(S(=O)(=O)N2CCCCC2)cc1	CYP2C19 inhib 61
O=C1CC(c2nc3ccccc3[nH]2)CN1c1cccc(C(F)(F)F)c1 (configuration not stated)	Cav32 inh -5.4 (no result: CYP2C19 activ, CYP2C19 inhib, CYP2C9 inh, CYP2C9 activ, Rev-RRE block)
O=C(c1cc2n(n1)C(C(F)(F)F)CC(c1ccco1)N2)N1CCc2ccccc2C1 (configuration not stated)	Cav32 inh -3.7
COc1ccc(CCNC(=S)Nc2ccccc2C)cc1	none
CC12CCC(C(=O)N3CCN(C(=O)C45CCC(C)(C(=O)O4)C5(C)C)CC3)(OC1=O)C2(C)C	none (no result: CYP2C19 activ, CYP2C19 inhib, Cav32 inh, CYP2C9 inh, CYP2C9 activ)
CC(C)=CCC(C)(C)C1OCCN1C(=O)Nc1ccccc1 (configuration not stated)	CYP2C19 inhib 99.5, CYP2C9 inh 79.6
COc1ccc(-n2c(SCC#N)nnc2-c2ccc(NS(=O)(=O)c3ccc(C)cc3)cc2)cc1	CYP2C19 inhib 89.8, CYP2C9 inh 94.3 (no result: Rev-RRE block)
CC(=O)N1CCc2cc(S(=O)(=O)NCCC(=O)NCCc3ccc(C)cc3)ccc21	CYP2C9 inh 59 (no result: Rev-RRE block)
Cc1cc(C(C)(C)C)ccc1OCCn1ccnc1	CYP2C19 inhib 98, CYP2C9 inh 94
CCc1nnc(NC(=O)CSc2nnc(-c3c[nH]c4ccccc34)n2C)s1	none
CN(C)c1nc(Oc2ccc(=O)[nH]n2)nc(N2CCCCC2)n1	none
Cc1cc(C(=O)CSc2nnc3c(Cl)cc(Cl)cn23)c(C)n1C	none
Oc1ccccc1-c1nnc(COc2ccccc2)o1	none
O=C(Nc1ccc(C(=O)Oc2ccccc2)c(O)c1)c1ccco1	none
CNS(=O)(=O)c1cccc(C(=O)OC2CCCCC2=O)c1 (configuration not stated)	none
COC(=O)CCCC(=O)N1CCOCCN(C(=O)CCCC(=O)OC)CCOCC1	none
O=C(COC(=O)c1ccccc1S(=O)(=O)N1CCCCC1)NCC(F)(F)F	CYP2C9 inh 70
CCC(C)(C)n1nnnc1C(c1cc2cc(C)cc(C)c2[nH]c1=O)N1CCCC1 (configuration not stated)	none (no result: CYP2C19 activ, CYP2C19 inhib, CYP2C9 inh, CYP2C9 activ, Rev-RRE block)
CCC(=NCc1ccccc1)c1c(C(F)(F)F)[nH]n(-c2nc3ccccc3s2)c1=O	CYP2C19 inhib 68, CYP2C9 inh 94
O=C1C2C3C=CC(C3)C2C(=O)N1/N=C/c1cc(Br)cc([N+](=O)[O-])c1O (configuration not stated)	none
Cc1ccc(CNCCC2=CCCCC2)cc1	CYP2C19 inhib 94
Cc1ccc(S(=O)(=O)N2CCCC2C(=O)O)s1 (configuration not stated)	none
CN1C(=O)CC(N2CCC(c3nc4ccccc4[nH]3)CC2)C1=O (configuration not stated)	none
C=CCn1c(SCC(=O)NCCOC)nc2scc(-c3ccco3)c2c1=O	CYP2C19 inhib 78, CYP2C9 inh 83
